# Calls of active or inactive are those of the source. The rule behind the calls is not given here.
# Columns and labels:
# D(2) dopamine receptor [1] = molecular target: T1, D(2) dopamine receptor (Homo sapiens, UniProt P14416); experiment: Displacement of [125I]7-OH-PIPAT from human D2L receptor expressed in HEK293 cell membrane; type: cell membranes
# D(4) dopamine receptor [2] = molecular target: T2, D(4) dopamine receptor (Homo sapiens, UniProt P21917); experiment: Displacement of [3H]spiperone from human D4 receptor expressed in HEK293 cell membrane; type: cell membranes
# T2 sequence (P21917 whole entry): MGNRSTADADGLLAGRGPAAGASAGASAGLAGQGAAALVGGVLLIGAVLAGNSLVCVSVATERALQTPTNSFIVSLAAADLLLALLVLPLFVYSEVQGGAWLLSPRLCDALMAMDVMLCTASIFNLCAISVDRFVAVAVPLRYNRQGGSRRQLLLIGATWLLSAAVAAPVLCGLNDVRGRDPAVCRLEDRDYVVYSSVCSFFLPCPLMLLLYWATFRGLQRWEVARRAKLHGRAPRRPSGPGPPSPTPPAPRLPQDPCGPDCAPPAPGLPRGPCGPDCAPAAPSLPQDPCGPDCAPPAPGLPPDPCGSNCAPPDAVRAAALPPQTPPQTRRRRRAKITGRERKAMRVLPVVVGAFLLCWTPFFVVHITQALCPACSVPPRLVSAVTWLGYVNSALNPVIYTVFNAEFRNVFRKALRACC
# Rattus norvegicus [3] = experiment: Proerectile activity in rat measured as incidence of penile erection at 0.03 umol/kg, sc; type: functional
# Method in brief: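 Conscious male rats dosed subcutaneously. Penile erection incidence scored over 60 min after injection; values are % ± SEM, with significance tested against control.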
# D(4) dopamine receptor [4] = molecular target: T2, D(4) dopamine receptor; experiment: Agonist activity at human D4.4 receptor in HEK293 cells coexpressing G-alpha-qo5 by FLIPR; type: functional, cell-based
# [5] = Bioavailability in Sprague-Dawley rat at 1 mg/kg, po; type: ADME, organism-based; conditions: in vivo
# Method in brief: (§1)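 Single 1 mg/kg dose given iv, sc or orally to Sprague-Dawley rats, dogs and monkeys; plasma concentrations followed over time (mean ± SEM, n = 3). Cmax, AUC, half-life, clearance and bioavailability calculated from the curves.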
# [6] = Bioavailability in Sprague-Dawley rat at 1 mg/kg, sc; type: ADME, organism-based; conditions: in vivo; method in brief: as §1
# [7] = Half life in Sprague-Dawley rat at 1 mg/kg, sc; type: ADME, organism-based; set-up: dose 1 mg/kg, route subcutaneous; conditions: in vivo; method in brief: as §1
# D(2) dopamine receptor [8] = molecular target: T1, D(2) dopamine receptor; experiment: Binding affinity at human D2L receptor by displacement of [125I]-7-OH-PIPAT in membranes
# Rattus norvegicus [9] = experiment: Blockade of ABT-670-induced erctogenic activity in rat at 3 umol/kg, ip; type: functional, organism-based
# D(2) dopamine receptor [10] = molecular target: T1, D(2) dopamine receptor; experiment: Binding affinity to human D2S receptor
# [11] = molecular target: D(3) dopamine receptor (Homo sapiens) (UniProt P35462); experiment: Agonist activity at human D3 receptor in HEK293 cells coexpressing G-alpha-qo5 by FLIPR upto 10 uM; type: functional, cell-based
# Sequence of D(3) dopamine receptor (Homo sapiens) (P35462 whole entry): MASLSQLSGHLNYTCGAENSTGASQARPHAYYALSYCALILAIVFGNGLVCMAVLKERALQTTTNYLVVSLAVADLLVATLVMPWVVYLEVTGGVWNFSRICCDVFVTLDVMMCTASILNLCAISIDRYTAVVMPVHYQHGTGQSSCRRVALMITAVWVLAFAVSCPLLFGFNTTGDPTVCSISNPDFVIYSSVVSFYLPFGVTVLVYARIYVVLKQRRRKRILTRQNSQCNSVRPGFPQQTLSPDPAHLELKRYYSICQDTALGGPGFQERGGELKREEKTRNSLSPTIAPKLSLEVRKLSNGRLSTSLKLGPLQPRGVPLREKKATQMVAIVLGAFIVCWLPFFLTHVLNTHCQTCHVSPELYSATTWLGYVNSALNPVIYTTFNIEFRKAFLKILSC
# Mustela putorius furo [12] = organism: Mustela putorius furo; experiment: Induction of emesis in ferret; type: functional, organism-based
# Mustela putorius furo [13] = organism: Mustela putorius furo; experiment: Induction of nausea in ferret; type: functional, organism-based
# D(4) dopamine receptor [14] = molecular target: T3, D(4) dopamine receptor (Rattus norvegicus, UniProt P30729); experiment: Agonist activity at rat D4 receptor in HEK293 cells coexpressing G-alpha-qo5 by FLIPR; type: functional, cell-based
# T3 sequence (P30729 whole entry): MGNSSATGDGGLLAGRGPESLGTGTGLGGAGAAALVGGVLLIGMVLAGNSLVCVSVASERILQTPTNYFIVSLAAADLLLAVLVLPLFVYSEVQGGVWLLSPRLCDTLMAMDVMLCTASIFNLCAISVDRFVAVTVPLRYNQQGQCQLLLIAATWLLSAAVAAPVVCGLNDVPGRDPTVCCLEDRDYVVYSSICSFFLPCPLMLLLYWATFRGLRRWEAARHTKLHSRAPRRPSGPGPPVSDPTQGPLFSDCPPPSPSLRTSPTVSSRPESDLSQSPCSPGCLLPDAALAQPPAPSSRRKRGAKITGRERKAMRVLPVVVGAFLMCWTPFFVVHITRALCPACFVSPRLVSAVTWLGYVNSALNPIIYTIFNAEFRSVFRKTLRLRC
# [15] = molecular target: T4, D(4) dopamine receptor (Rattus norvegicus) (UniProt P30729); experiment: Agonist activity at rat D4 receptor in HEK293 cells co-expressing Galphaqo5 by FLIPR relative to dopamine; type: functional, cell-based
# T4 sequence (whole entry): T3 sequence (P30729 whole entry)
# D(2) dopamine receptor [16] = molecular target: T1, D(2) dopamine receptor; experiment: Agonist activity at human D2 receptor in HEK293 cells coexpressing G-alpha-qo5 by FLIPR relative to dopamine upto 10 uM; type: functional, cell-based
# Method in brief: (§2)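 Ca2+ flux by FLIPR in HEK cells cotransfected with the D2 receptor (human, ferret or rat) plus chimeric G protein Gqo5.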
# [17] = molecular target: D(2) dopamine receptor (Rattus norvegicus) (UniProt P61169); experiment: Agonist activity at rat D2 receptor in HEK293 cells coexpressing G-alpha-qo5 by FLIPR relative to dopamine upto 10 uM; type: functional, cell-based; method in brief: as §2
# Sequence of D(2) dopamine receptor (Rattus norvegicus) (P61169 whole entry): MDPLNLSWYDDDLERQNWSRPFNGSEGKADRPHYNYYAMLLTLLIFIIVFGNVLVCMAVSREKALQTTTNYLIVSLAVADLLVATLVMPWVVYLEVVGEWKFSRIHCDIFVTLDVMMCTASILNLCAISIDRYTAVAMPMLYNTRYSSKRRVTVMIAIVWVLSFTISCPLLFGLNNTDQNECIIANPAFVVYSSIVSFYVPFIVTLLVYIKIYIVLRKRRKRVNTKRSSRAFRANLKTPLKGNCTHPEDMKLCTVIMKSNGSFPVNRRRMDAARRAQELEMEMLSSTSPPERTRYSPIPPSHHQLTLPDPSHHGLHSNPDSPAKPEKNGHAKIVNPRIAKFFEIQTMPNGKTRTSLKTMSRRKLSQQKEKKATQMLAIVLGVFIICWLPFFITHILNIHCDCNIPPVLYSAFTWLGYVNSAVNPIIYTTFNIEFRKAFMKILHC
# [18] = molecular target: T5, D(4) dopamine receptor (Homo sapiens) (UniProt P21917); experiment: Activity at human D4.4 receptor in HEK293 cells co-expressing Galphaqo5 by FLIPR; type: functional, cell-based
# T5 sequence (whole entry): T2 sequence (P21917 whole entry)
# D(4) dopamine receptor [19] = molecular target: T2, D(4) dopamine receptor; experiment: Displacement of [3H]A369508 from human D4 receptor expressed in HEK293 cell membrane; type: cell membranes
# [20] = molecular target: Phosphodiesterase 1 (Homo sapiens) (UniProt P54750+Q01064+Q14123); experiment: Activity at PDE1 at 10 uM; type: protein assay
# Method in brief: (§3)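 Broad selectivity panel (over 70 receptors, ion channels and neuronal receptors, PDE1-6 included) run at a single 10 µM concentration.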
# [21] = molecular target: cGMP-dependent 3',5'-cyclic phosphodiesterase (Homo sapiens) (UniProt O00408); experiment: Activity at PDE2 at 10 uM; method in brief: as §3
# Sequence of cGMP-dependent 3',5'-cyclic phosphodiesterase (Homo sapiens) (O00408 whole entry): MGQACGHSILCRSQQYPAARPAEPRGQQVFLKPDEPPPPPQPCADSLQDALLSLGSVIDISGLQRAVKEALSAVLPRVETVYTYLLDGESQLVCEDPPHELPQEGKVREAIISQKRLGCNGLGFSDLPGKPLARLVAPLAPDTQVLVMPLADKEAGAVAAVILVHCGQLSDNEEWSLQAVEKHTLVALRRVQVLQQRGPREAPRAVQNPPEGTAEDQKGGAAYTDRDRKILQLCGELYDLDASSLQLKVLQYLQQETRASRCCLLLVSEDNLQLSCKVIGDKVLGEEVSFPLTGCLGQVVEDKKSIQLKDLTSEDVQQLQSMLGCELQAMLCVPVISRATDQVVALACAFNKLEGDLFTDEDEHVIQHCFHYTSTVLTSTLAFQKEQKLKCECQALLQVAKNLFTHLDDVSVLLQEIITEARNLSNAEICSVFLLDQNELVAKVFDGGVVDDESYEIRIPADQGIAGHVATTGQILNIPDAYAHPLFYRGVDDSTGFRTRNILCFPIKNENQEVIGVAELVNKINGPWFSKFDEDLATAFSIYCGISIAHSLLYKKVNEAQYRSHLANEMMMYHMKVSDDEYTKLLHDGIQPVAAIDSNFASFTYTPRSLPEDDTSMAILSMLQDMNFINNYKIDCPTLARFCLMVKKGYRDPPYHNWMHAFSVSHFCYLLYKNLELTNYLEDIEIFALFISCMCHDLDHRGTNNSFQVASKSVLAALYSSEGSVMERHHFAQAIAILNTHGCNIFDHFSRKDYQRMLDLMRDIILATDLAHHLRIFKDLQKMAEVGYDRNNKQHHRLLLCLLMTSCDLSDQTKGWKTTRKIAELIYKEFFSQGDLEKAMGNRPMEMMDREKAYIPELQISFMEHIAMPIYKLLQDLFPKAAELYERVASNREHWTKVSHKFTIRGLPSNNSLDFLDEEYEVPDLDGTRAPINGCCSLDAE
# [22] = molecular target: Phosphodiesterase 3 (Homo sapiens) (UniProt Q14432+Q13370); experiment: Activity at PDE3 at 10 uM; type: protein assay; method in brief: as §3
# [23] = molecular target: Phosphodiesterase 4 (Homo sapiens) (UniProt P27815+Q08499+Q07343+Q08493); experiment: Activity at PDE4 at 10 uM; type: protein assay; method in brief: as §3
# [24] = molecular target: cGMP-specific 3',5'-cyclic phosphodiesterase (Homo sapiens) (UniProt O76074); experiment: Activity at PDE5 at 10 uM; method in brief: as §3
# [25] = molecular target: Phosphodiesterase 6 (Homo sapiens) (UniProt Q13956+P18545+P35913+O43924+P16499+P51160); experiment: Activity at PDE6 at 10 uM; type: protein assay; method in brief: as §3
# Rattus norvegicus [26] = experiment: Proerectile activity in rat measured as incidence of penile erection at 0.3 umol/kg, sc; type: functional
# Method in brief: (§4)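 Conscious male rats were given a single subcutaneous injection and observed for penile erections over the following 60 min. The read-out was the incidence of erections, expressed as % of animals ± SEM (n = 12–32 animals per group), with significance tested against controls. The value is the maximal incidence at the maximally effective dose.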
# [27] = Half life in Sprague-Dawley rat at 1 mg/kg, po; type: ADME, organism-based; set-up: dose 1 mg/kg, route oral; conditions: in vivo; method in brief: as §1
# [28] = Oral bioavailability in rat; type: ADME, organism-based; conditions: in vivo; method in brief: as §1
# [29] = Oral bioavailability in dog; type: ADME, organism-based, Canis lupus familiaris; conditions: in vivo; method in brief: as §1
# [30] = Oral bioavailability in monkey; type: ADME, organism-based, Macaca mulatta; conditions: rhesus monkey, in vivo; method in brief: as §1
# hERG = hERG (Homo sapiens, UniProt Q12809); experiment: Blockade of current at hERG expressed in HEK293 cells at 3 ug/mL; type: cell-based; conditions: HEK293 cells that express hERG
# Sequence of hERG (Q12809 whole entry): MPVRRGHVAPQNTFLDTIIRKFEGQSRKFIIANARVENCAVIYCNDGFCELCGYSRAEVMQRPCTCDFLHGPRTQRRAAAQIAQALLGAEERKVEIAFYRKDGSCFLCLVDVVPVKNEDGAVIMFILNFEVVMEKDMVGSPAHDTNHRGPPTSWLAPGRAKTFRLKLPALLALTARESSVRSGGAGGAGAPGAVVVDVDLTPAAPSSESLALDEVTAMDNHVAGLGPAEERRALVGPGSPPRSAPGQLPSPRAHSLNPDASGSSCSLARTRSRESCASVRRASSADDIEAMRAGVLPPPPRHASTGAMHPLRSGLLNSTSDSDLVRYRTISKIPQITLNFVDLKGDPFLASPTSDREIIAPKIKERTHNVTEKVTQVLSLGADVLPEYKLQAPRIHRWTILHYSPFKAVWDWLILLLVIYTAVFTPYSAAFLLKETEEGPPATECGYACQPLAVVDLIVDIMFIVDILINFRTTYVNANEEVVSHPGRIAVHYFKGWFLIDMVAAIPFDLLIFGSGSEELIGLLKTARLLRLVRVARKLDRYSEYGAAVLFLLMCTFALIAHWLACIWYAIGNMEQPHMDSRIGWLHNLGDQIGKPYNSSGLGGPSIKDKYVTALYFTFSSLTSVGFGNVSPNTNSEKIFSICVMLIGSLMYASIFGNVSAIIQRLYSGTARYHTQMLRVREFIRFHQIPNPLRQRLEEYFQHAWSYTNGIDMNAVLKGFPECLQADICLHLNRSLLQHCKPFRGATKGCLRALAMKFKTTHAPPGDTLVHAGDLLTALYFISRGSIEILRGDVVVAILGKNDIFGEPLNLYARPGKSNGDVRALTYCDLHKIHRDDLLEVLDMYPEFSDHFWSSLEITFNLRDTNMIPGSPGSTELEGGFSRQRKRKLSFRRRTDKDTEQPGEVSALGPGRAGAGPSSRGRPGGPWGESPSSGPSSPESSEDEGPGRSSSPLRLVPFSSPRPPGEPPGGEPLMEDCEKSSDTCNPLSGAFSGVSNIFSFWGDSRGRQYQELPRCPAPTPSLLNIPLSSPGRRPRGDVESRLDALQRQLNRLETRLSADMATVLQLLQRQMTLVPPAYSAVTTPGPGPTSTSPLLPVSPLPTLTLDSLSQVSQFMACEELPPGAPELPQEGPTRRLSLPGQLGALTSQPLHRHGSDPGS
# Method in brief: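 hERG stably expressed in HEK293 cells; whole-cell voltage clamp. Pipette: K aspartate/KCl/EGTA/MgATP, pH 7.3. Bath: NaCl-based HEPES, pH 7.4. Compound dissolved in DMSO (≤0.1%), one concentration per cell. Steps to -25 to +50 mV for 3 s, then -50 mV for 4 s, from -80 mV every 15 s; tail current measured against DMSO vehicle.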
# [31] = Effect on canine cardiac Purkinje fiber repolarization measured as prolongation of action potential duration at 1.6 ug/mL; type: functional, Canis lupus familiaris
# Method in brief: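 Canine Purkinje fibres impaled with 3 M KCl microelectrodes after at least 30 min equilibration under stimulation. Bath: 131 mM NaCl, 18 mM NaHCO3, 4 mM KCl, 2 mM CaCl2. Baseline APD90 recorded at BCL 2 s, 800 and 400 ms. Each fibre then received two ascending concentrations, each with 25 min equilibration and re-recording at all three rates.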
# [32] = Agonist activity at ferret D4 receptor in HEK293 cells coexpressing G-alpha-qo5 by FLIPR; type: functional, cell-based, Mustela putorius furo; conditions: Mustela putorius
# Method in brief: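 HEK cells cotransfected with ferret D4 receptor and chimeric G protein Gqo5, with receptor activation read as a calcium flux signal on FLIPR. EC50 is the concentration giving half-maximal activation.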
# [33] = Agonist activity at ferret D4 receptor in HEK293 cells coexpressing G-alpha-qo5 by FLIPR relative to dopamine; type: functional, Mustela putorius furo
# Rattus norvegicus [34] = experiment: Proerectile activity in rat measured as incidence of penile erection at 0.1 umol/kg, sc; type: functional; method in brief: as §4
# [35] = tested on: D(2) dopamine receptor (Mustela putorius furo); experiment: Agonist activity at ferret D2 receptor in HEK293 cells coexpressing Galphaqo5 by FLIPR relative to dopamine upto 10 uM
# Rattus norvegicus [36] = experiment: Blockade of ABT-670-induced erctogenic activity in rat at 10 umol/kg, ip; type: functional, organism-based
# Rattus norvegicus [37] = experiment: Blockade of ABT-670-induced erctogenic activity in rat at 1 umol/kg, ip; type: functional, organism-based
# T1 sequence (P14416 whole entry): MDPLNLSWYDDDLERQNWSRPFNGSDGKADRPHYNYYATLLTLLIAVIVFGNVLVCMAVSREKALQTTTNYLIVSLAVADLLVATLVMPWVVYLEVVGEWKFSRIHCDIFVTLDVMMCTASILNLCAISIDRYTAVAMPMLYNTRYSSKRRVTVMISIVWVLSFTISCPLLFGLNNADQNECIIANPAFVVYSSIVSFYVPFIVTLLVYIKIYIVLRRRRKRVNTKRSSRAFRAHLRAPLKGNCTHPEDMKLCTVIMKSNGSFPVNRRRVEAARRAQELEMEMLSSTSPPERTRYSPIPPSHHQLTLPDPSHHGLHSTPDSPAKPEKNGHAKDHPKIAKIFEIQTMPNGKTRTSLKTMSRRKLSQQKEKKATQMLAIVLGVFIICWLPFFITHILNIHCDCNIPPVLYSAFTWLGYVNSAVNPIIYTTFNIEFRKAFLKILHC
smiles,measurement,setting,value
Cc1cccc(C(=O)NCN2CCC(c3ccccn3)CC2)c1,Ki,D(2) dopamine receptor [1],3500 nM
same,Ki,D(4) dopamine receptor [2],32 nM
same,Activity,Rattus norvegicus [3],83%
same,EC50,D(4) dopamine receptor [4],9 nM
same,bioavailability,[5],2%
same,bioavailability,[6],76%
same,half-life,[7],36 min
same,Ki,D(2) dopamine receptor [8],3500 nM
CN1CCN(C2=Nc3cc(Cl)ccc3Nc3ccccc32)CC1,Activity,Rattus norvegicus [9],Active
Cc1cccc(NC(=O)CN2CCC(c3cccc[n+]3[O-])CC2)c1,Ki,D(2) dopamine receptor [10],> 10000 nM
same,Activity,[11],inactive
same,Activity,Mustela putorius furo [12],inactive
same,Activity,Mustela putorius furo [13],inactive
same,EC50,D(4) dopamine receptor [14],57 nM
same,Efficacy,[15],80%
same,Activity,D(2) dopamine receptor [16],inactive
same,Activity,[17],inactive
same,Activity,[18]; filed as agonist,Agonist
same,Ki,D(2) dopamine receptor [1],> 10000 nM
same,Ki,D(4) dopamine receptor [19],294 nM
same,Activity,[20],inactive
same,Activity,[21],inactive
same,Activity,[22],inactive
same,Activity,[23],inactive
same,Activity,[24],inactive
same,Activity,[25],inactive
same,Activity,Rattus norvegicus [26],75%
same,EC50,D(4) dopamine receptor [4],32 nM
same,bioavailability,[5],11%
same,bioavailability,[6],61%
same,half-life,[7],30 min
same,half-life,[27],18 min
same,bioavailability,[28],11%
same,bioavailability,[29],70%
same,bioavailability,[30],28%
same,inhibition at 3 ug/mL,hERG,44.8%
same,Activity,[31],12%
Oc1ccc(N2CCN(Cc3nc4ccccc4[nH]3)CC2)nc1,Ki,D(2) dopamine receptor [10],> 10000 nM
same,Activity,[11],inactive
same,Activity,Mustela putorius furo [12],inactive
same,Activity,Mustela putorius furo [13],inactive
same,EC50,[32],5 nM
same,EC50,D(4) dopamine receptor [14],13.7 nM
same,Efficacy,[33],48%
same,Efficacy,[15],66%
same,Activity,D(2) dopamine receptor [16],inactive
same,Activity,[17],inactive
same,Activity,[18]; filed as partial agonist,Partial agonist
same,Ki,D(2) dopamine receptor [1],> 10000 nM
same,Ki,D(4) dopamine receptor [19],17 nM
same,Activity,Rattus norvegicus [34],60%
same,EC50,D(4) dopamine receptor [4],2.4 nM
same,Activity,[35],inactive
Cc1cccc(NC(=O)CN2CCC(c3ccccn3)CC2)c1,Activity,[18]; filed as agonist,Agonist
same,Ki,D(4) dopamine receptor [19],8 nM
same,Activity,Rattus norvegicus [34],75%
same,EC50,D(4) dopamine receptor [4],14 nM
same,bioavailability,[5],0%
same,bioavailability,[6],57%
same,half-life,[7],42 min
O=c1[nH]c2ccccc2n1CCCN1CCC(n2c(=O)[nH]c3cc(Cl)ccc32)CC1,Activity,Rattus norvegicus [36],inactive
O=C(CCCN1CCC(O)(c2ccc(Cl)cc2)CC1)c1ccc(F)cc1,Activity,Rattus norvegicus [37],Active

# Source: ChEMBL document CHEMBL1137302 (J Med Chem, 2006)
